Measurements from ChEMBL document CHEMBL6177914, “Human microbiome derived synthetic antimicrobial peptides with activity against Gram-negative, Gram-positive, and antibiotic resistant bacteria” (RSC Med Chem, 2025).
Activity calls are given as the source filed them. Peptide text beside a SMILES is read from it.

What was measured:
Staphylococcus aureus [1] = assay: Antibacterial activity against methicillin resistant Staphylococcus aureus BAA 2313 assessed as inhibition of bacterial growth incubated for 24 hrs by absorbance based microplate reader analysis; assay type: functional
Method in brief: (§1)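 Broth microdilution. A single colony was grown 24 h in its recommended broth, then diluted 1:10 000 in the same medium. Peptide serial dilutions were added from DMSO stock at 4 µL per 196 µL inoculated medium. Plates were incubated aerobically or anaerobically as each pathogen requires, at 37 °C for 24 h, and OD600 was read. Duplicate wells; assay repeated five times independently.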

Listeria monocytogenes [2] = assay: Bactericidal activity against Listeria monocytogenes ATCC 15313 assessed as inhibition of bacterial growth at MIC concentration incubated for 48 hrs by broth microdilution assay; assay type: functional, organism-based
Method in brief: (§2)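 From broth-microdilution wells showing no growth, 10 µL was spotted onto agar and incubated 48 h at 37 °C. Plates were inspected for colonies. Fidaxomicin at 1 µM served as control.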

Salmonella enterica [3] = assay: Bactericidal activity against Salmonella enterica ATCC 13314 assessed as inhibition of bacterial growth at MIC concentration incubated for 48 hrs by broth microdilution assay; assay type: functional, organism-based; method in brief: as §2
[4] = Retention time of compound by RP-HPLC analysis; assay type: physicochemical
Method in brief: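 Analytical reversed-phase HPLC.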

Staphylococcus aureus [5] = assay: Bactericidal activity against Staphylococcus aureus ATCC 25923 assessed as inhibition of bacterial growth at MIC concentration incubated for 48 hrs by broth microdilution assay; assay type: functional, organism-based; method in brief: as §2
Salmonella enterica [6] = assay: Antibacterial activity against Salmonella enterica ATCC 13314 assessed as inhibition of bacterial growth incubated for 24 hrs by absorbance based microplate reader analysis; assay type: functional
Method in brief: (§3)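 Broth microdilution. An overnight single-colony culture in recommended broth was diluted 1:10 000, and peptide serial dilutions in DMSO were added (4 µL into 196 µL). Plates incubated 24 h at 37 °C, aerobic or anaerobic as required, then OD600 read. Inhibition was calculated against pathogen-only and blank wells.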

Staphylococcus aureus [7] = assay: Bactericidal activity against methicillin resistant Staphylococcus aureus BAA 2313 assessed as inhibition of bacterial growth at MIC concentration incubated for 48 hrs by broth microdilution assay; assay type: functional, organism-based
Method in brief: (§4)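 Plates were incubated 48 h at 37 °C and examined for colonies. A fidaxomicin-treated culture at 1 µM served as the control.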

Pseudomonas aeruginosa [8] = assay: Antibacterial activity against Pseudomonas aeruginosa BAA 1744 assessed as inhibition of bacterial growth incubated for 24 hrs by absorbance based microplate reader analysis; assay type: functional; method in brief: as §3
Enterococcus faecium [9] = assay: Bactericidal activity against vancomycin resistant Enterococcus faecium BAA 2317 assessed as inhibition of bacterial growth at MIC concentration incubated for 48 hrs by broth microdilution assay; assay type: functional, organism-based; method in brief: as §4
Escherichia coli [10] = assay: Bactericidal activity against Escherichia coli ATCC 33694 assessed as inhibition of bacterial growth at MIC concentration incubated for 48 hrs by broth microdilution assay; assay type: functional, organism-based; method in brief: as §2
Clostridioides difficile [11] = assay: Bactericidal activity against Clostridium difficile ATCC 43602 assessed as inhibition of bacterial growth at MIC concentration incubated for 48 hrs by broth microdilution assay; assay type: functional, organism-based; method in brief: as §2
Escherichia coli [12] = assay: Antibacterial activity against Escherichia coli ATCC 33694 assessed as inhibition of bacterial growth incubated for 24 hrs by absorbance based microplate reader analysis; assay type: functional; method in brief: as §3
Enterococcus faecium [13] = assay: Antibacterial activity against vancomycin resistant Enterococcus faecium BAA 2317 assessed as inhibition of bacterial growth incubated for 24 hrs by absorbance based microplate reader analysis; assay type: functional; conditions: for MIC: read-out: MIC100
Method in brief: as §1, with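 “read. MIC was the lowest concentration giving 100% growth inhibition.” for “read.”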

Pseudomonas aeruginosa [14] = assay: Bactericidal activity against Pseudomonas aeruginosa BAA 1744 assessed as inhibition of bacterial growth at MIC concentration incubated for 48 hrs by broth microdilution assay; assay type: functional, organism-based; method in brief: as §2
Clostridioides difficile [15] = assay: Antibacterial activity against Clostridium difficile ATCC 43602 assessed as inhibition of bacterial growth incubated for 24 hrs by absorbance based microplate reader analysis; assay type: functional; conditions: read-out: MIC100
Listeria monocytogenes [16] = assay: Antibacterial activity against Listeria monocytogenes ATCC 15313 assessed as inhibition of bacterial growth incubated for 24 hrs by absorbance based microplate reader analysis; assay type: functional; conditions: for MIC: read-out: MIC100; method in brief: as §1
Caco-2 [17] = assay: Anti-inflammatory activity in human Caco-2 cells infected with Clostridium difficile ATCC 43602 assessed as reduction in IL-6 level at MIC concentration by ELISA relative to control; assay type: functional; parameters: scale not given: the % may be the effect or the level left
Method in brief: (§5)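 Caco-2 cells grown in DMEM + 10% FBS, 37 °C, 5% CO2, to 90% confluence, then seeded 30 000 cells/well and held 24 h. C. difficile was grown overnight anaerobically in meat broth, washed in PBS, and 1 µL of 0.5 OD600 culture added per 300 µL medium. […] Cytokine in supernatant measured by ELISA; three independent replicates.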

Caco-2 [18] = assay: Anti-inflammatory activity in human Caco-2 cells infected with Clostridium difficile ATCC 43602 assessed as reduction in TNFalpha level at MIC concentration by ELISA relative to control; assay type: functional; parameters: scale not given: the % may be the effect or the level left; method in brief: as §5
Caco-2 [19] = assay: Anti-inflammatory activity in human Caco-2 cells infected with Clostridium difficile ATCC 43602 assessed as reduction in IL-1beta level at MIC concentration by ELISA relative to control; assay type: functional; parameters: scale not given: the % may be the effect or the level left; method in brief: as §5

H-MNKLNEVELSKI-NH2
active: Activity (Listeria monocytogenes [2]) | Activity (Salmonella enterica [3]) | Activity (Staphylococcus aureus [5]) | Activity (Staphylococcus aureus [7]) | Activity (Enterococcus faecium [9]) | Activity (Escherichia coli [10]) | Activity (Clostridioides difficile [11]) | Activity (Pseudomonas aeruginosa [14])
inactive: Activity (Staphylococcus aureus [1]) | Activity (Salmonella enterica [6]) | Activity (Pseudomonas aeruginosa [8]) | Activity (Escherichia coli [12]) | Activity (Enterococcus faecium [13])
11.81 min: Retention_time [4]

CC[C@H](C)[C@@H]1NC(=O)CNC(=O)CNC(=O)[C@H](CO)NC(=O)[C@H]([C@@H](C)CC)NC(=O)[C@H](CCCCN)NC(=O)[C@H](CO)NC(=O)[C@H](CC(C)C)NC(=O)[C@H](C(C)C)NC(=O)[C@@H]2CCCN2C(=O)[C@H]([C@@H](C)CC)NC(=O)[C@H](C(C)C)NC(=O)[C@H](CC(C)C)NC(=O)[C@@H]2CCCN2C(=O)CNC1=O (cyclo(LSKISGGIGPLVIPV))
active: Activity (Listeria monocytogenes [2]) | Activity (Salmonella enterica [3]) | Activity (Staphylococcus aureus [5]) | Activity (Staphylococcus aureus [7]) | Activity (Enterococcus faecium [9]) | Activity (Escherichia coli [10]) | Activity (Clostridioides difficile [11]) | Activity (Pseudomonas aeruginosa [14])
1.5 µM: MIC (Listeria monocytogenes [16])
4%: Activity (Caco-2 [17])
0.9 µM: MIC (Clostridioides difficile [15])
inactive: Activity (Salmonella enterica [6])
18.35 min: Retention_time [4]

H-IGPLVIPVAAIL-NH2
active: Activity (Listeria monocytogenes [2]) | Activity (Salmonella enterica [3]) | Activity (Staphylococcus aureus [5]) | Activity (Staphylococcus aureus [7]) | Activity (Enterococcus faecium [9]) | Activity (Escherichia coli [10]) | Activity (Clostridioides difficile [11]) | Activity (Pseudomonas aeruginosa [14])
25%: Activity (Caco-2 [17])
15.83 min: Retention_time [4]
1.5 µM: MIC (Enterococcus faecium [13])
1.8 µM: MIC (Clostridioides difficile [15])
inactive: Activity (Salmonella enterica [6]) | Activity (Pseudomonas aeruginosa [8]) | Activity (Escherichia coli [12])

H-LSKISG-NH2
9.94 min: Retention_time [4]
active: Activity (Listeria monocytogenes [2]) | Activity (Salmonella enterica [3]) | Activity (Staphylococcus aureus [5]) | Activity (Staphylococcus aureus [7]) | Activity (Enterococcus faecium [9]) | Activity (Escherichia coli [10]) | Activity (Clostridioides difficile [11]) | Activity (Pseudomonas aeruginosa [14])
inactive: Activity (Staphylococcus aureus [1]) | Activity (Salmonella enterica [6]) | Activity (Pseudomonas aeruginosa [8]) | Activity (Escherichia coli [12]) | Activity (Enterococcus faecium [13])

H-KISGGIGPLV-NH2
17.32 min: Retention_time [4]
inactive: Activity (Staphylococcus aureus [1]) | Activity (Salmonella enterica [6]) | Activity (Pseudomonas aeruginosa [8]) | Activity (Listeria monocytogenes [16]) | Activity (Escherichia coli [12]) | Activity (Enterococcus faecium [13])
active: Activity (Listeria monocytogenes [2]) | Activity (Salmonella enterica [3]) | Activity (Staphylococcus aureus [5]) | Activity (Staphylococcus aureus [7]) | Activity (Enterococcus faecium [9]) | Activity (Escherichia coli [10]) | Activity (Clostridioides difficile [11]) | Activity (Pseudomonas aeruginosa [14])

H-LSKISGGIGP-NH2
13.63 min: Retention_time [4]
active: Activity (Listeria monocytogenes [2]) | Activity (Salmonella enterica [3]) | Activity (Staphylococcus aureus [5]) | Activity (Staphylococcus aureus [7]) | Activity (Enterococcus faecium [9]) | Activity (Escherichia coli [10]) | Activity (Clostridioides difficile [11]) | Activity (Pseudomonas aeruginosa [14])
inactive: Activity (Staphylococcus aureus [1]) | Activity (Salmonella enterica [6]) | Activity (Pseudomonas aeruginosa [8]) | Activity (Escherichia coli [12]) | Activity (Enterococcus faecium [13])

H-HADELVAGVKQ-NH2
inactive: Activity (Salmonella enterica [6]) | Activity (Pseudomonas aeruginosa [8]) | Activity (Escherichia coli [12])
active: Activity (Listeria monocytogenes [2]) | Activity (Salmonella enterica [3]) | Activity (Staphylococcus aureus [5]) | Activity (Staphylococcus aureus [7]) | Activity (Enterococcus faecium [9]) | Activity (Escherichia coli [10]) | Activity (Clostridioides difficile [11]) | Activity (Pseudomonas aeruginosa [14])
9.41 min: Retention_time [4]

CC[C@H](C)[C@H](NC(=O)[C@H](C)NC(=O)[C@H](C)NC(=O)[C@@H](N)C(C)C)C(=O)N[C@@H](CC(C)C)C(=O)NCC(=O)N[C@@H](Cc1ccccc1)C(=O)N[C@@H](CC(C)C)C(=O)N[C@@H](C)C(=O)N[C@H](C(N)=O)[C@@H](C)O
14.9 min: Retention_time [4]

H-AGVKQGWERS-NH2
inactive: Activity (Salmonella enterica [6]) | Activity (Pseudomonas aeruginosa [8])
6.41 min: Retention_time [4]
18%: Activity (Caco-2 [19])
active: Activity (Listeria monocytogenes [2]) | Activity (Salmonella enterica [3]) | Activity (Staphylococcus aureus [5]) | Activity (Staphylococcus aureus [7]) | Activity (Enterococcus faecium [9]) | Activity (Escherichia coli [10]) | Activity (Clostridioides difficile [11]) | Activity (Pseudomonas aeruginosa [14])
0%: Activity (Caco-2 [18])

CCc1c(Cl)c(O)c(Cl)c(O)c1C(=O)O[C@H]1[C@H](O)[C@H](OC)[C@H](OC/C2=C\C=C\C[C@H](O)/C(C)=C/[C@H](CC)[C@@H](O[C@@H]3OC(C)(C)[C@@H](OC(=O)C(C)C)[C@H](O)[C@@H]3O)/C(C)=C/C(C)=C/C[C@@H]([C@@H](C)O)OC2=O)O[C@@H]1C [FIDAXOMICIN]
1 µM: MIC (Clostridioides difficile [15]) | MIC (Listeria monocytogenes [16])
2 µM: MIC (Enterococcus faecium [13])

H-DAWNHADELV-NH2
active: Activity (Listeria monocytogenes [2]) | Activity (Salmonella enterica [3]) | Activity (Staphylococcus aureus [5]) | Activity (Staphylococcus aureus [7]) | Activity (Enterococcus faecium [9]) | Activity (Escherichia coli [10]) | Activity (Clostridioides difficile [11]) | Activity (Pseudomonas aeruginosa [14])
15.95 min: Retention_time [4]
inactive: Activity (Salmonella enterica [6]) | Activity (Pseudomonas aeruginosa [8]) | Activity (Listeria monocytogenes [16]) | Activity (Escherichia coli [12]) | Activity (Enterococcus faecium [13])
0%: Activity (Caco-2 [18])

CC[C@H](C)[C@H](NC(=O)[C@H](C)NC(=O)[C@H](C)NC(=O)[C@@H](N)C(C)C)C(=O)N[C@@H](CC(C)C)C(=O)NCC(=O)N[C@@H](Cc1ccccc1)C(=O)N[C@@H](CC(C)C)C(=O)N[C@@H](C)C(=O)N[C@@H](C(N)=O)[C@H](C)O
inactive: Activity (Staphylococcus aureus [1]) | Activity (Salmonella enterica [6]) | Activity (Pseudomonas aeruginosa [8]) | Activity (Listeria monocytogenes [16]) | Activity (Escherichia coli [12]) | Activity (Enterococcus faecium [13])
active: Activity (Listeria monocytogenes [2]) | Activity (Salmonella enterica [3]) | Activity (Staphylococcus aureus [5]) | Activity (Staphylococcus aureus [7]) | Activity (Enterococcus faecium [9]) | Activity (Escherichia coli [10]) | Activity (Clostridioides difficile [11]) | Activity (Pseudomonas aeruginosa [14])

H-KLNEVELSKISGG-NH2
active: Activity (Listeria monocytogenes [2]) | Activity (Salmonella enterica [3]) | Activity (Staphylococcus aureus [5]) | Activity (Staphylococcus aureus [7]) | Activity (Enterococcus faecium [9]) | Activity (Escherichia coli [10]) | Activity (Clostridioides difficile [11]) | Activity (Pseudomonas aeruginosa [14])
inactive: Activity (Salmonella enterica [6]) | Activity (Pseudomonas aeruginosa [8]) | Activity (Escherichia coli [12])
2.6 µM: MIC (Listeria monocytogenes [16])
14.98 min: Retention_time [4]

O=C(O)c1cn(C2CC2)c2cc(N3CCNCC3)c(F)cc2c1=O [CIPROFLOXACIN]
4 µM: MIC (Enterococcus faecium [13])
